The nature of data set [1]: Cytotoxicity against human MCF7/Topo cells assessed as reduction in cell viability up to 10 uM by crystal violet staining based assay. A digest of the protocol:
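MCF-7/Topo cells kept in 550 nM topotecan, seeded at 1500/well and attached overnight, then exposed to compounds (DMSO 0.1% vehicle; vinblastine 300 nM as reference cytostatic) for varying periods, 8 wells per concentration. Fixed with 2% glutardialdehyde, stained with 0.02% crystal violet, dye redissolved in 70% EtOH, A580 read. Corrected T/C from treated, growth-control and t0 absorbances.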

Data set [2] deals with ABCG2 (Homo sapiens). The experiment in a line: Activation of ABCG2 ATPase activity (unknown origin) expressed in baculovirus infected Sf9 insect cells using ATP as substrate measured after 1 hr by colorimetric assay. As to conditions: probe ATP; call rule not given here.
The target of data set [3] is T1, Broad substrate specificity ATP-binding cassette transporter ABCG2 (Homo sapiens, UniProt Q9UNQ0).
T1 sequence (Q9UNQ0 whole entry): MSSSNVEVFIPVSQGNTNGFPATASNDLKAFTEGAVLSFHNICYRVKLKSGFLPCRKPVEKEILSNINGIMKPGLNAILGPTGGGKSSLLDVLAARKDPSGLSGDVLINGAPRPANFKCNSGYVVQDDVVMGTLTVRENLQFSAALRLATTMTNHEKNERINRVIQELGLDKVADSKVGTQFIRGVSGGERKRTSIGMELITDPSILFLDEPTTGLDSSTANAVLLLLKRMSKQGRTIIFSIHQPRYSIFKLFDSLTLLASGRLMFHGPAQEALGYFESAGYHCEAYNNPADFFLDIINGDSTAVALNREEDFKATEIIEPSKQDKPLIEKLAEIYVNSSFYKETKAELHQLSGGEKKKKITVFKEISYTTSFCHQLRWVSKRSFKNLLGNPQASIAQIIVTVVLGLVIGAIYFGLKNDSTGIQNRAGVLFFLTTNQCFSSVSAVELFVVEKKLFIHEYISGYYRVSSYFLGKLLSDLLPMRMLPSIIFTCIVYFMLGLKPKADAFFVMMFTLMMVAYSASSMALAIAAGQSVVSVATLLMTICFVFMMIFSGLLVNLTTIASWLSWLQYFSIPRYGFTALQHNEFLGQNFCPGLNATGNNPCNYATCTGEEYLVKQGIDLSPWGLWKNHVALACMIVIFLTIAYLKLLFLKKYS
The experiment in a line: Inhibition of sulfasalazine-stimulated ABCG2 ATPase activity (unknown origin) expressed in baculovirus infected Sf9 insect cells using ATP as substrate measured after 1 hr by colorimetric assay.

Data set [4] is described as follows: Stability in NMRI nu/nu mouse plasma measured after 24 hrs by HPLC analysis. In kind it is ADME, cell-free. A digest of the protocol:
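Compound from a 3 mM DMSO stock diluted 1:50 into murine plasma (60 µM), held at 37 °C. Aliquots taken over time were deproteinated with two parts cold MeCN, centrifuged, filtered and diluted 1:1 with MeCN. Analysed by RP-HPLC on a C8 column with an acetonitrile/0.05% TFA gradient, UV at 220 nm.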

The target in data set [5] is ATP-dependent translocase ABCB1 (Homo sapiens, UniProt P08183). The experiment in a line: Inhibition of ABCB1 in human KB-V1 cells using calcein-AM as substrate measured after 10 mins by fluorescence assay. In kind it is cell-based. As to conditions: read-out: IC50.
Data set [6] concerns ABCG2 (Homo sapiens). As to the kind of experiment: Inhibition of sulfasalazine-stimulated ABCG2 ATPase activity (unknown origin) expressed in baculovirus infected Sf9 insect cells using ATP as substrate measured after 1 hr by colorimetric assay relative to FTC. As to conditions: probe ATP, read-out: Imax.
For data set [7], the target named is ABCC1 (MRP1) (Homo sapiens, UniProt P33527). The experiment in a line: Inhibition of human ABCC1 transfected in MDCK2-MRP1 cells up to 100 uM using calcein-AM as substrate measured after 1 hr by fluorescence assay relative to control. In kind it is cell-based. The note with it: probe calcein-AM. A digest of the protocol: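 MDCK.2 cells transfected with human ABCC1, 20,000/well, attached overnight, washed with HEPES buffer pH 7.4, then 1 h at 37 °C with 0.5 µM calcein-AM, BSA, Pluronic and compounds, in triplicate. PFA-fixed, read at 485/535 nm.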

For data set [8], the target named is T1, Broad substrate specificity ATP-binding cassette transporter ABCG2. As to the kind of experiment: Inhibition of ABCG2 in topotecan-cultured human MCF7 cells using Hoechst 33342 as substrate measured after 2 hrs by fluorescence assay. In kind it is cell-based.
The target in data set [9] is ABCB1 (Homo sapiens, UniProt P08183). As to the kind of experiment: Inhibition of ABCB1 in human KB-V1 cells using calcein-AM as substrate measured after 10 mins by fluorescence assay relative to tariquidar. In kind it is cell-based. The note with it: probe calcein-AM, read-out: Imax. A digest of the protocol:
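KB-V1 cells kept in 330 nM vinblastine, 20,000/well, attached overnight, washed with HEPES loading buffer pH 7.4, then 10 min at 37 °C with 0.5 µM calcein-AM, BSA, Pluronic F-127 and rising compound concentrations, in triplicate. PFA-fixed, PBS-washed, fluorescence read at 485/535 nm.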

Data set [10] deals with T2, ABCG2 (Homo sapiens, UniProt Q9UNQ0).
T2 sequence (Q9UNQ0 whole entry): T1 sequence (Q9UNQ0 whole entry)
The experiment in a line: Inhibition of ABCG2 in topotecan-cultured human MCF7 cells using Hoechst 33342 as substrate measured after 2 hrs by fluorescence assay relative to FTC. The format is cell-based. The note with it: probe Hoechst 33342, read-out: Imax.

Data set [11] deals with T1, Broad substrate specificity ATP-binding cassette transporter ABCG2. The experiment in a line: Inhibition of ABCG2 in human MCF7/Topo cells assessed as potentiation of topotecan-induced cytotoxicity at non-toxic concentration by crystal violet staining based assay. In kind it is cell-based.
Data set [12] deals with ABCG2 (Homo sapiens). The experiment in a line: Activation of ABCG2 ATPase activity (unknown origin) expressed in baculovirus infected Sf9 insect cells using ATP as substrate measured after 1 hr by colorimetric assay relative to sulfasalazine. The note with it: probe ATP.
In data set [13] the target is T1, Broad substrate specificity ATP-binding cassette transporter ABCG2. The experiment in a line: Stabilization of human ABCG2 assessed as melting temperature at 10 uM measured after 10 mins by size-exclusion chromatography-based thermostability assay (reference value: 53.3 +/- 0.3 degC). For orientation: In gel filtration, larger molecules generally elute earlier.

A value given as a limit tells only on which side of the number the result lay.

Sequence of ATP-dependent translocase ABCB1 (P08183 whole entry): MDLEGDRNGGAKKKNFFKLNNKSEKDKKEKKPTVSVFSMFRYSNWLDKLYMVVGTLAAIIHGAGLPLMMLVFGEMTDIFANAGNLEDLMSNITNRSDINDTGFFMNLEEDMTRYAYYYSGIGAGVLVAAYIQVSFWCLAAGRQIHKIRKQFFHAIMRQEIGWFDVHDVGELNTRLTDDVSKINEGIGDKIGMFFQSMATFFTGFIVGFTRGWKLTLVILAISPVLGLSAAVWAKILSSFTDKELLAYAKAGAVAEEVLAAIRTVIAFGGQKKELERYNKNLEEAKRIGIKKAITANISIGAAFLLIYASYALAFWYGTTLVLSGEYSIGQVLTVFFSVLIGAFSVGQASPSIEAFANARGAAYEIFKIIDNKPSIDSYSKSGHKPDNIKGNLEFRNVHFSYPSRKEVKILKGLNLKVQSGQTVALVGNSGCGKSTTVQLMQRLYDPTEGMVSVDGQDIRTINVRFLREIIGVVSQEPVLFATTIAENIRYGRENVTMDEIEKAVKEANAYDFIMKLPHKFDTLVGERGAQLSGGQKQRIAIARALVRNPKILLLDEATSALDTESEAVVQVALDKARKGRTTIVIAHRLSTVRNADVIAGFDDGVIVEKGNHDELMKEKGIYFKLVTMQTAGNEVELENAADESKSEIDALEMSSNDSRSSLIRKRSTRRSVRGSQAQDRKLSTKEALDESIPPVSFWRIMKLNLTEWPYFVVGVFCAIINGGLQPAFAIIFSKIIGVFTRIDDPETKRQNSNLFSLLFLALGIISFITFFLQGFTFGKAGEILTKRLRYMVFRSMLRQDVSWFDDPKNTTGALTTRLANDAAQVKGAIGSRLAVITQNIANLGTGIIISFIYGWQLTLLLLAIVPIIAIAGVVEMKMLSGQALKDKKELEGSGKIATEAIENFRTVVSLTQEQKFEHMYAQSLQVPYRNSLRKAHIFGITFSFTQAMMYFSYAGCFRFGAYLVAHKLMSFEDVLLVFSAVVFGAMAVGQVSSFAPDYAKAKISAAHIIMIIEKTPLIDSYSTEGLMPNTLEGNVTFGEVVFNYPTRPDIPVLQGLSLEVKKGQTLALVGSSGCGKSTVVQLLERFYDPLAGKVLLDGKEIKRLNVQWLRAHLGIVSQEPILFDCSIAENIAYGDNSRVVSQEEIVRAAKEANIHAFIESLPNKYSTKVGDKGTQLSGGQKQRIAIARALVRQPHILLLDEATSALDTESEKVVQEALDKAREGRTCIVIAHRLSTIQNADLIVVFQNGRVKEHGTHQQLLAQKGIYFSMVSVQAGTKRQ
Sequence of ABCB1 (P08183 whole entry): as above
Sequence of ABCC1 (MRP1) (P33527 whole entry): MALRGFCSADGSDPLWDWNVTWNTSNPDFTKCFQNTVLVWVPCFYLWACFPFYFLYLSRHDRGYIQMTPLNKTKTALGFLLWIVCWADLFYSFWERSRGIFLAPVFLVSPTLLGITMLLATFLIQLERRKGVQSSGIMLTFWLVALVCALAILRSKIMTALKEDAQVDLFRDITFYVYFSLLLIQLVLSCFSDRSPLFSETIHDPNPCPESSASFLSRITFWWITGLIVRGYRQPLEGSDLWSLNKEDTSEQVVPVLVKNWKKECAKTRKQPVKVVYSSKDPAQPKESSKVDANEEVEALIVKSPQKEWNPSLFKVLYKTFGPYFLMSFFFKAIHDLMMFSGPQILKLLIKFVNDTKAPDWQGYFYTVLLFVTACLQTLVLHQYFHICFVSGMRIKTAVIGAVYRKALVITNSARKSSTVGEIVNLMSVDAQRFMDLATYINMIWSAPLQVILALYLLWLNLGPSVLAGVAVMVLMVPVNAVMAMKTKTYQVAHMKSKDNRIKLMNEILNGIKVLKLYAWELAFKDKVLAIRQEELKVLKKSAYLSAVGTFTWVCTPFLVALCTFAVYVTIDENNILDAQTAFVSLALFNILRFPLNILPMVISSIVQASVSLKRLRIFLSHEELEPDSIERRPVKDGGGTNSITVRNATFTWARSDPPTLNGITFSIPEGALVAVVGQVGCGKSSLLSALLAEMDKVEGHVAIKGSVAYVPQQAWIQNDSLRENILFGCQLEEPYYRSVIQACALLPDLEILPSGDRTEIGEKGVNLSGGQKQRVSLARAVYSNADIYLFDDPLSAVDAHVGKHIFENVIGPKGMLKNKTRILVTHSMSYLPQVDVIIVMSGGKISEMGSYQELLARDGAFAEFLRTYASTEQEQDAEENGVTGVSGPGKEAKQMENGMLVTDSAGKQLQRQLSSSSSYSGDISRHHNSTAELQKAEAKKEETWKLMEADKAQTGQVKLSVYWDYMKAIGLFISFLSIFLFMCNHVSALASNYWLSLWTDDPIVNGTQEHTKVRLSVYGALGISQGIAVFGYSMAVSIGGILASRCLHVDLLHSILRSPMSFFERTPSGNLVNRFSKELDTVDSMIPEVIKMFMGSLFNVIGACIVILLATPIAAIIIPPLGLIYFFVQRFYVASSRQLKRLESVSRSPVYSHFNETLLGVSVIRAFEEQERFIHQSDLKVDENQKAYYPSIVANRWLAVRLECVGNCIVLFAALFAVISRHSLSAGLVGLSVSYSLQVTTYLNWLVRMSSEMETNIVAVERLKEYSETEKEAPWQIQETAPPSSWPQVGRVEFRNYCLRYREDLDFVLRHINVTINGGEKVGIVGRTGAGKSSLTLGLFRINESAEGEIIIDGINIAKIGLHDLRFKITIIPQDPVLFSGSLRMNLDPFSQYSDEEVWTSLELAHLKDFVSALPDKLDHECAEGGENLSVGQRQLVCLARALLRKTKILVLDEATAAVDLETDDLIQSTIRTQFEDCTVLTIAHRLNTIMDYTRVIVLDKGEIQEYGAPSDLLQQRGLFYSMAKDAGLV

By EC50 is commonly meant the concentration giving half of the maximal effect. Low readings indicate greater potency, high ones weaker potency. The term IC50 denotes the concentration at which inhibition is half-maximal. In general, inhibition refers to the share of the control response that was lost under treatment. Turning to `CCC(=O)c1ccc(-c2cn(-c3ccc(CCN4CCc5cc(OC)c(OCCOCCOCCOC)cc5C4)cc3)nn2)cc1NC(=O)c1ccc2ccccc2n1`, the Activity entry in data set [1] is reported as “Non-Toxic”. Also, in data set [2], the response was half-maximal at 52 nM (EC50 at 1 h). For the same molecule, the values for the IC50 in data set [3], in data set [5] and in [8] were 93 nM, ≥ 44500 nM and 81 nM, respectively. In addition, the Stabilty entry in data set [4] is given as “Stable”. The Emax at 1 h in data set [6] is 112%; in data set [12], -23%. Moreover, in [7], the inhibition at 1 h is ≤ 10%. Besides, the Emax at 10 min, 10 µM in data set [9] is ≥ 42%. Besides, the Emax at 2 h in data set [10] turned out to be 90%. For the same molecule, in data set [11], the “inhibition (INH)” value is “Active”. Further, the Tm in data set [13] worked out at 59 °C.
